Source: PubChem BioAssay
In the library only some 4.6% were active in any assay of this set; here they are far more common.
GPR7 antag: blocks human GPR7 receptor signaling; GPR7-expressing cells, fluorescence antagonist assay; P48145; inhibition, % at 4.4 µM; 290,000 tested, 1.1% active; in the data active means inhibition above about 16%, passing the limit was not always enough;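 further: cells stimulated with the agonist NPW; 0% = agonist with vehicle and 100% = vehicle without agonist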
CHO parental Ca: counter-screen for OX1R antagonists: effect in parental CHO cells; parental CHO-K1, ATP-induced calcium, Fluo-8 fluorescence; inhibition, % at 5.6 µM; 330,000 tested, 0.63% active; AID 463079;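 active means inhibition above that plate's mean sample inhibition plus 3 SD, cut at about 26% in these data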;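 further: 0% = ATP-challenged DMSO wells and 100% = DMSO wells without ATP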
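Assay system: untransfected parental CHO cell line. Also added: ATP agonist challenge. Dosing: one dose, 5.6 µM nominal. Measured by: Fluo-8 fluorescence. Read-out: % inhibition. Benchmarks: ATP wells versus no-ATP DMSO wells. Repeats: no replicates.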
TAAR1 antagonist: human TAAR1 antagonism | CHO RD-HGA16 TAAR1, Fluo-8 calcium fluorescence, antagonist | inhibition, % at 3 µM | 360,000 tested, 1.5% active | AID 624466;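 active means inhibition above a per-plate cutoff, the mean inhibition of test compounds on that plate plus 3 SD, cut at about 49% in these data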;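 further: 0% = DMSO plus EC80 beta-PEA response and 100% = DMSO alone without agonist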
Target sequence (Q96RJ0 whole entry, looked up): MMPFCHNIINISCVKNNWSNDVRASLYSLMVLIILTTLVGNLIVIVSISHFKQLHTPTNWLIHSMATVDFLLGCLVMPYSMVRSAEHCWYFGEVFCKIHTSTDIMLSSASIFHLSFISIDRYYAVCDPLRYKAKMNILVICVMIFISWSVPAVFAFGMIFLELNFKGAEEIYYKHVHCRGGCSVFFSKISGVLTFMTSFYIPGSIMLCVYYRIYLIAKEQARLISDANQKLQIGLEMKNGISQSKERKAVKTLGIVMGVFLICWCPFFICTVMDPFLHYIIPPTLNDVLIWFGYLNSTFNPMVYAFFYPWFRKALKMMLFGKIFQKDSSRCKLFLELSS
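Test system: hTAAR1-expressing CHO RD-HGA16 cells, Gα16-coupled; Probe or stimulus: EC80 β-phenethylamine stimulus; Compound dosing: single nominal final test compound concentration of 3 µM; Timing: 140 s kinetic read after compound, 140 s after agonist; Signal: Fluo-8 calcium-sensitive fluorescence; Measure: % inhibition of agonist calcium response; Controls: DMSO and EC80 PEA controls.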
OX1R antag-1: blocks the human orexin 1 receptor. OX1R-expressing cells, FRET antagonist read-out. inhibition, % at 6.6 µM. 330,000 tested, 1.8% active; in the data active means inhibition mostly above about 38%, no sharp cut-off; inactive means mostly below about 40%;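 further: 0% = agonist challenge alone and 100% = reference antagonist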
Target sequence (O43613 whole entry, looked up): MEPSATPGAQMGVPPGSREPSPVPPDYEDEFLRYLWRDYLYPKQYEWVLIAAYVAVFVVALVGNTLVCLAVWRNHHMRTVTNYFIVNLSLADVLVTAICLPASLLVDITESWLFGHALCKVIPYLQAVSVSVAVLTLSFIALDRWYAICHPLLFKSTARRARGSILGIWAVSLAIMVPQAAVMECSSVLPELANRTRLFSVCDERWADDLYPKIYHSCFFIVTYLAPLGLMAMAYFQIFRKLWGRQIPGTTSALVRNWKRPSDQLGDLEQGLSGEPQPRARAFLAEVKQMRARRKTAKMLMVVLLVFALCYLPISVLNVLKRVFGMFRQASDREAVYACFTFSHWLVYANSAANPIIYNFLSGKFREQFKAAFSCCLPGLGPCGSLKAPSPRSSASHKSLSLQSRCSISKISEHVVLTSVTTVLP
TAAR1 agonist: human TAAR1 agonism; Q96RJ0; CHO RD-HGA16 TAAR1, Fluo-8 calcium fluorescence; vehicle wells 0%, saturating PEA agonist 100%; activation, % at 3 µM; 360,000 tested, 0.99% active;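 active means activation above the mean activation of all test compounds in the run plus 3 SD, cut at about 38% in these data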
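System: CHO-derived RD-HGA16 cells with stable Gα16 and human TAAR1. Times: 17-24 h plating, Fluo-8 75 min 37 °C, 30 min RT. Measured by: calcium-sensitive Fluo-8 signal, excitation 470-495, emission 515-575 nm. Read-out basis: % activation relative to PEA EC100 response. Control set: DMSO and PEA EC100. Repeats: no replicates (n 1).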
OX1R antag-2: antagonists of human orexin 1 receptor. O43613. CHO/OX1R cells, Fluo-8 calcium fluorescence, orexin A. inhibition, % at 5 µM. 330,000 tested, 0.43% active. AID 434989;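 active means inhibition above its plate's threshold, mean inhibition of all tested compounds on the plate plus 3 SD, cut at about 37% in these data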;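 further: 0% = orexin A challenge wells and 100% = SB-334867-A antagonist wells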
TAAR1 nonsel count: nonselective antagonism, TAAR1 counter-screen; shares compounds with TAAR1 antagonist; counterscreen cell line, calcium fluorescence, antagonist mode; inhibition, % at 3 µM; 2,400 tested, 77% active; in the data active means inhibition above about 22%;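 further: CHO-Ga16 host cells stimulated with ATP at an EC80 level; 0% = agonist EC80 plus vehicle and 100% = vehicle without agonist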
TAAR1 ant conf: confirmation of human TAAR1 antagonists | inhibition, % at 3 µM | TAAR1-expressing cells, fluorescence antagonist read-out | 2,400 tested, 40% active | shares compounds with TAAR1 antagonist; in the data active means inhibition above about 49%;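 further: CHO-Ga16 host cells challenged with agonist PEA near its EC80; 0% = agonist at EC80 plus vehicle and 100% = vehicle with no agonist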
Ga16 nonsel ag: nonselective Ga16 agonism, counter-screen; shares compounds with TAAR1 antagonist; Ga16-expressing cells, calcium fluorescence, agonist counterscreen; activation, % at 3 µM; 2,400 tested, 18% active; in the data active means activation above about 12%;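 further: 0% = vehicle wells and 100% = saturating stimulus response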
TAAR1 ag count: activates human TAAR1 in antagonist counter-screen; shares compounds with TAAR1 antagonist; hTAAR1 cell line, fluorescence activation, agonist mode; activation, % at 3 µM; 2,400 tested, 2% active; AID 651955; in the data active means activation above about 37%;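 further: CHO cells stably expressing TAAR1 with calcium dye readout; 0% = DMSO vehicle and 100% = full agonist response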
Active calls of the source: *; . = no result shown.

SMILES | GPR7 antag | CHO parental Ca | TAAR1 antagonist | OX1R antag-1 | TAAR1 agonist | OX1R antag-2 | TAAR1 nonsel count | TAAR1 ant conf | Ga16 nonsel ag | TAAR1 ag count
COc1ccc(C2CC(=O)C(c3cccc(C)c3)=CN2Cc2ccccc2)cc1 (stereo not given) | . | . | 66* | . | 3 | . | 22* | 40 | 2 | 1
Cc1cc(C)c2c(N)c(C(=O)c3cccc(Cl)c3)sc2n1 | -6 | -25 | 63* | 11 | 17 | -10 | 23* | 40 | 6 | 3
CC1=CC(=O)C=C(C)C1=NOC(=O)/C=C\c1ccccc1 | 5 | -2 | 0 | 10 | 0 | -1 | . | . | . | .
O=C(CN(Cc1cccs1)C(=O)CN1C(=O)COc2ccccc21)NCc1ccco1 | -6 | -22 | 1 | 11 | 6 | -24 | . | . | . | .
COc1cccc(CN2CCN(C(=O)c3cc(-c4ccncc4)nc4ccc(C)cc34)CC2)c1 | -21 | -26 | 77* | 8 | 14 | -38 | 24* | 46 | 9 | 10
CC(C)COC(=O)/C(C#N)=C/c1c[nH]c2ccccc12 | -8 | 3 | 15 | 17 | -1 | 4 | . | . | . | .
CCc1ccccc1NC(=O)c1cc(-c2cccc(O)c2)on1 | -16 | -9 | 8 | 14 | 7 | -5 | . | . | . | .
COc1ccccc1N1CCN(S(=O)(=O)CCNC(=O)CC2CCCC2)CC1 | . | . | 12 | . | 7 | . | . | . | . | .
CC(C)(C)OC(=O)C[C@@H]1C/C=C\C[C@H](CC(=O)N[C@H](CO)Cc2ccccc2)C(=O)N[C@@H](Cc2ccccc2)COC1=O | . | -31 | 59* | 8 | 17 | -21 | 28* | 40 | 5 | 1
CCc1nnc(NC(=O)C(=O)NCCOC(=O)c2ccccc2)s1 | -6 | 8 | -20 | 35 | 8 | -11 | . | . | . | .
COc1ccc(-c2[nH][nH]c(=O)c2NC(=O)c2ccc(C)cc2)cc1 | . | . | 1 | . | 1 | . | . | . | . | .
COc1ccc(CCNc2oc(COc3ccccc3F)nc2C#N)cc1 | 3 | 6 | 65* | 33 | 8 | -17 | 29* | 52* | 6 | 2
O=C(CN1CCN(c2ccc(F)cc2)CC1)Nc1ccccc1C(=O)NCCc1ccccc1 | . | -24 | 43 | 9 | 18 | -24 | . | . | . | .
COc1ccc(C(=O)NNC(=O)c2ccc3ccccc3c2)cc1 | . | . | 8 | . | 1 | . | . | . | . | .
O=C(CN(Cc1cccs1)S(=O)(=O)c1ccc(S(=O)(=O)NC2CCCCC2)cc1)Nc1ccccc1 | 4 | -3 | 27 | 21 | 17 | -9 | . | . | . | .
Cc1ccc(C)c(CN2CCCN(C(=O)Cn3ncc4c3-c3ccccc3OC4)C2)c1 | 13 | -16 | 59* | 56* | 6 | 3 | 23* | 46 | 12* | 12
CN(c1ccccc1)S(=O)(=O)c1cccc(NC(=O)c2nn(C)c(=O)c3ccccc23)c1 | . | -7 | 59* | 6 | 10 | -3 | 25* | 41 | 6 | 6
CCOc1ccccc1N1CCN(Cc2cccc(OC)c2OC)CC1 | -6 | -34 | 9 | 8 | 13 | -41 | . | . | . | .
Cc1ccc(C)c(N(CC(=O)Nc2ccccc2C(=O)NCc2ccco2)S(=O)(=O)c2ccccc2)c1 | -6 | -11 | 79* | 48 | 8 | -8 | 35* | 58* | 6 | 8
CNC(=O)c1ccsc1NC(=O)C1CCN(S(=O)(=O)c2ccc(Cl)s2)CC1 | . | -8 | 58* | 5 | 12 | -20 | 29* | 47 | 15* | 30
CCN(CC(=O)Nc1cc(Cl)ccc1C)C(=O)C1CCN(c2ncnc3sc(C)c(C)c23)CC1 | . | . | 83* | . | 14 | . | 34* | 54* | 9 | 6
Cc1ccc(C(=O)N/N=C/c2ccc(OC(=O)c3ccccc3Cl)cc2)cn1 | 9 | 7 | 47 | 16 | 16 | 8 | . | . | . | .
O=C(Nc1ccc(-c2nc3ccccc3[nH]2)cc1)c1ccccc1NS(=O)(=O)c1ccc(F)cc1 | -10 | -7 | 78* | 53* | 9 | -15 | 42* | 46 | 6 | -1
CC(C)C[C@H](NC(=O)c1nc[nH]c1C(=O)NCC(=O)OCc1ccccc1)C(=O)OCc1ccccc1 | 1 | 8 | 67* | 3 | 11 | -21 | 21 | 53* | 11 | 17
COc1ccc(C)cc1S(=O)(=O)NC(C)c1cnn(-c2ccccn2)c1C (stereo not given) | -3 | 3 | -15 | 16 | 4 | 1 | . | . | . | .
SMILES | GPR7 antag | CHO parental Ca | TAAR1 antagonist | OX1R antag-1 | TAAR1 agonist | OX1R antag-2 | TAAR1 nonsel count | TAAR1 ant conf | Ga16 nonsel ag | TAAR1 ag count
O=C(c1cnc(N2CCN(c3ncccn3)CC2)c2ccccc12)N1CCN(c2ncccn2)CC1 | -10 | -6 | 59* | 17 | 21 | -22 | 32* | 49* | 11 | 13
COc1cc(-c2cc(NC=O)c3ncc(-c4ccc(C(C)=O)cc4)n3c2)cc(OC)c1OC | . | . | 53* | . | 7 | . | 23* | 37 | 10 | 11
CSCCC(C(=O)NC1CCCC1)n1c(C2CCCC2)nc2ccccc21 (stereo not given) | . | . | -44 | . | -1 | . | . | . | . | .
CCS(=O)(=O)c1ccc(-c2csc(-c3ccccc3)n2)c(Cl)c1Cl | 24 | -13 | 68* | 19 | 14 | -30 | 24* | 24 | 2 | 5
COc1cc(-c2nc3ccc(C)cn3c2NCc2ccccc2)ccc1SC1CCCCC1 | . | -22 | 54* | 38 | 6 | -31 | 25* | 30 | 2 | 0
Cc1cc(C)n(-c2nc(Nc3ccccc3C(F)(F)F)nc(-n3nc(C)cc3C)n2)n1 | 1 | 42* | 92* | 60 | 37 | 62* | 42* | 70* | 13* | 17
CCOC(=O)C1=C(C)NC(C)=C(C(=O)OCC)C1C(=O)OCC(=O)NC1CCCCC1 | . | -4 | 61* | 15 | 18 | -14 | 27* | 52* | 10 | 16
CCn1nc(C)c(CN2CCC(C(=O)Nc3cccc(-c4cccc(F)c4)c3)CC2)c1C | -9 | -20 | -7 | 21 | 8 | -15 | . | . | . | .
